Measurements taken from ChEMBL document CHEMBL4371058, “Design, synthesis and characterization of novel N-heterocyclic-1-benzyl-1H-benzo[d]imidazole-2-amines as selective TRPC5 inhibitors leading to the identification of the selective compound, AC1903” (Bioorg Med Chem Lett, 2019).

How the values were obtained:
[1] = biological target: T1, Short transient receptor potential channel 5 (Mus musculus) (UniProt Q9QX29); assay: Inhibition of mouse TRPC5 expressed in Flp-In-T-Rex-HEK293 cells assessed as reduction in […]-induced channel current at 3 uM by automated patch clamp method relative to control; format: cell-based
T1 sequence (whole entry): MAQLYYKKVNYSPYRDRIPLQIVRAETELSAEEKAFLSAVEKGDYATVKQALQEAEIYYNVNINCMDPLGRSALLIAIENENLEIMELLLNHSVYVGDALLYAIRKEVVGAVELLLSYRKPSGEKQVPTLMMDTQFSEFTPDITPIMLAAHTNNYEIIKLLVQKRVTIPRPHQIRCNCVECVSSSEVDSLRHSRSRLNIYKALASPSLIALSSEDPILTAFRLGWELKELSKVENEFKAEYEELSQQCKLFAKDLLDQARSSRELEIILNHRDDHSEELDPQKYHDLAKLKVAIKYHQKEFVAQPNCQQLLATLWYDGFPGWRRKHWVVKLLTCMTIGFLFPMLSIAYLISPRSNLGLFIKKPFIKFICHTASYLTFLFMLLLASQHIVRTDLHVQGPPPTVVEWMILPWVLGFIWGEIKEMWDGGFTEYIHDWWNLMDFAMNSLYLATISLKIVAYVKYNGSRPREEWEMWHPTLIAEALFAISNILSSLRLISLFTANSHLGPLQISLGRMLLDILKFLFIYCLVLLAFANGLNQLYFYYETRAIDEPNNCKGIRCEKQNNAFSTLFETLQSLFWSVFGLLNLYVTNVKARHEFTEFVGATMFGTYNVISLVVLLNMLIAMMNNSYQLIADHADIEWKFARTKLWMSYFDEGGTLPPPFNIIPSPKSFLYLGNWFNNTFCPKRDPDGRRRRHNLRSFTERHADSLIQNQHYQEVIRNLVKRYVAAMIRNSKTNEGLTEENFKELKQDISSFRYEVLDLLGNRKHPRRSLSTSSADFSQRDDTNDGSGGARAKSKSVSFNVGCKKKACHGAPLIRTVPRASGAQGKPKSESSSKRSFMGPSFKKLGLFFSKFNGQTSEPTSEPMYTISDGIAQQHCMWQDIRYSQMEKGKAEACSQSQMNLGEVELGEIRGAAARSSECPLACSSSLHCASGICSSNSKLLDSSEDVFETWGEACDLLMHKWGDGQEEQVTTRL
Method in brief: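 Automated patch clamp (Syncropatch), one concentration in one well, >10 cells. At least one session across two assay plates. DMSO vehicle and a reference inhibitor run as controls on every plate. Result expressed as % inhibition.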

[2] = biological target: T2, Short transient receptor potential channel 5 (Mus musculus, UniProt Q9QX29); assay: Inhibition of mouse TRPC5 expressed in Flp-In-T-Rex-HEK293 cells assessed as reduction in […]-induced channel current by automated patch clamp method; format: cell-based
T2 sequence (Q9QX29 whole entry): T1 sequence (whole entry)
Method in brief: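 Automated patch clamp (Syncropatch) with multiple concentrations in multiple wells. IC50 determined from these wells.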

[3] = AUC in rat at 25 mg/kg, ip; format: ADME, organism-based; settings: in vivo
Method in brief: (§1)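 Single intraperitoneal dose of 25 mg/kg in 5% DMSO, 10% Tween80, 85% PBS.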

[4] = Cmax in rat at 25 mg/kg, ip; format: ADME, organism-based; set-up: dose 25 mg/kg, route intraperitoneal; settings: in vivo; method in brief: as §1
[5] = Tmax in rat at 25 mg/kg, ip; format: ADME, organism-based; settings: in vivo; method in brief: as §1

`c1ccc(Cn2c(Nc3ccccc3)nc3ccccc32)cc1` showed an inhibition [1] of 18.9%.

Compound `Cc1nnc(CNc2nc3ccccc3n2Cc2ccccc2)s1` has an inhibition [1] of 30%.

`c1ccc(Cn2c(NCc3nccs3)nc3ccccc32)cc1` showed an inhibition [1] of 42.5%.

`N#Cc1ccc(Cn2c(NCc3ccco3)nc3ccccc32)cc1` showed an inhibition [1] of 50.5%.

`c1ccc(Cn2c(NCc3cccs3)nc3ccccc32)cc1` gave an inhibition [1] of 150% and an IC50 [2] of 6.26 µM.

In the case of `c1ccc(Cn2c(NCc3ccccn3)nc3ccccc32)cc1`, the inhibition [1] is reported as -1.8%.

`c1ccc(Cn2c(NCc3ccon3)nc3ccccc32)cc1` showed an inhibition [1] of 47%.

In the case of `c1ccc(Cn2c(NCc3cc4ccccc4o3)nc3ccccc32)cc1`, the inhibition [1] is reported as 18%.

`Clc1cccc(Cn2c(NCc3ccco3)nc3ccccc32)c1` gave an inhibition [1] of 70.2%.

Compound `Cc1ncc(CNc2nc3ccccc3n2Cc2ccccc2)s1` has an inhibition [1] of 35.7%.

Work on `CC(Nc1nc2ccccc2n1Cc1ccccc1)c1ccco1` (configuration not stated) yielded an inhibition [1] of 91.4% and an IC50 [2] of 4.44 µM.

`Fc1cccc(Cn2c(NCc3ccco3)nc3ccccc32)c1` showed an inhibition [1] of 61.9%.

In the case of `CCCn1c(NCc2ccco2)nc2ccccc21`, the inhibition [1] is reported as 81.2% and the IC50 [2] is reported as 15.5 µM.

`COc1ccc(Cn2c(NCc3ccco3)nc3ccccc32)cc1F` showed an inhibition [1] of 88.4% and an IC50 [2] of 11.6 µM.

With `c1coc(CNc2nc3ccccc3n2CC2CCC2)c1` the inhibition [1] was 117%.

`Fc1ccccc1Cn1c(NCc2ccco2)nc2ccccc21` showed an inhibition [1] of 54.4%.

In the case of `c1ccc(Cn2c(NCc3ccco3)nc3ccccc32)cc1`, the inhibition [1] is reported as 100%, the AUC [3] is reported as 1130 ng·h/mL and the Cmax [4] is reported as 687 ng/mL. It also gave an IC50 [2] of 4.06 µM and a Tmax [5] of 6.6 min.

`Cc1cc2nc(NCc3ccco3)n(Cc3ccccc3)c2cc1C` showed an inhibition [1] of 123% and an IC50 [2] of 12.3 µM.

Compound `Cc1nc(CNc2nc3ccccc3n2Cc2ccccc2)no1` has an inhibition [1] of 19.8%.

In the case of `c1ccc(Cn2c(Nc3cccnc3)nc3ccccc32)cc1`, the inhibition [1] is reported as 19.9%.

Work on `c1coc(CNc2nc3ccccc3n2CC2CCCCC2)c1` yielded an inhibition [1] of 61.6%.

With `O=C(Nc1nc2ccccc2n1Cc1ccccc1)c1ccco1` the inhibition [1] was 38.5%.

`c1ccc(CNc2nc3ccccc3n2Cc2ccccc2)cc1` gave an inhibition [1] of 32.8%.

In the case of `CN(Cc1ccco1)c1nc2ccccc2n1Cc1ccccc1`, the inhibition [1] is reported as 41.7%.

`Cc1ccoc1CNc1nc2ccccc2n1Cc1ccccc1` gave an inhibition [1] of 82.3% and an IC50 [2] of 6.93 µM.

In the case of `Fc1ccc(Cn2c(NCc3ccco3)nc3ccccc32)cc1`, the IC50 [2] is reported as 1.82 µM.

Work on `c1ccc(Cn2c(NCc3ncco3)nc3ccccc32)cc1` yielded an inhibition [1] of 19.1%.

Work on `CC(Nc1nc2ccccc2n1Cc1ccccc1)c1nccs1` (configuration not stated) yielded an inhibition [1] of 45%.

In the case of `Clc1ccccc1Cn1c(NCc2ccco2)nc2ccccc21`, the inhibition [1] is reported as 2.6%.

Work on `Cc1nc2ccccc2n1Cc1ccccc1` yielded an inhibition [1] of 19%.

`Brc1ccc(OCCn2c(NCc3ccco3)nc3ccccc32)cc1` showed an inhibition [1] of 91.1%.

With `Cc1cccc(Cn2c(NCc3ccco3)nc3ccccc32)c1` the inhibition [1] was 94.6% and the IC50 [2] was 4.8 µM.

Work on `Fc1ccc(Cn2c(NCc3ccco3)nc3ccccc32)c(F)c1` yielded an inhibition [1] of 87% and an IC50 [2] of 8.42 µM.

`c1ccc(Cn2c(NCc3cccnc3)nc3ccccc32)cc1` showed an inhibition [1] of 12%.

`Fc1ccc(Cn2c(NCc3ccco3)nc3cccnc32)cc1` gave an inhibition [1] of 21.7%.

In the case of `c1ccc(Cn2c(NCc3cnco3)nc3ccccc32)cc1`, the inhibition [1] is reported as 33.3%.

With `c1ccc(Cn2c(NCc3ccco3)nc3cccnc32)cc1` the inhibition [1] was 31.2%.

`c1coc(CNc2nc3ccccc3n2CC2CCCO2)c1` (configuration not stated) gave an inhibition [1] of 65.2%.

Work on `c1ccc(Cn2c(NCc3ccncc3)nc3ccccc32)cc1` yielded an inhibition [1] of 17.4%.

Work on `Clc1cc2nc(NCc3ccco3)n(Cc3ccccc3)c2cc1Cl` yielded an inhibition [1] of 28.2%.

In the case of `Fc1ccc(Cn2c(NCc3ccco3)nc3ccccc32)c(Cl)c1`, the inhibition [1] is reported as 23.6%.

In the case of `Fc1cc(Cl)ccc1Cn1c(NCc2ccco2)nc2ccccc21`, the inhibition [1] is reported as 128% and the IC50 [2] is reported as 18.1 µM.

Work on `c1coc(CNc2nc3ccccc3n2CCN2CCOCC2)c1` yielded an inhibition [1] of 34.4%.

In the case of `Clc1ccc(Cn2c(NCc3ccco3)nc3ccccc32)cc1`, the inhibition [1] is reported as 70.9%.
